Reference: ChEMBL document CHEMBL4808192, “Synthesis and biological evaluation of novel imidazo[1,2-a]pyridine-oxadiazole hybrids as anti-proliferative agents: Study of microtubule polymerization inhibition and DNA binding” (Bioorg Med Chem, 2021)
Values belong to the compound of their own block, whether it stands above or below them. Activity calls are given as the source filed them. The rule behind the calls is not given here.

Legend:
[1] = system: PC-3; test: Antiproliferative activity against human PC-3 cells assessed as reduction in cell viability incubated for 48 hrs by MTT assay; assay type: functional, cell-based; conditions: PC-3, 48 h
Outline: (§1)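 Cells grown in medium with 10% FBS and 1% antibiotic-antimycotic at 37 °C, passaged at 80–90% confluence with 0.25% trypsin/1 mM EDTA. Seeded at 1000–4000 cells/well and grown overnight. Medium was then replaced and compounds added at various concentrations for 48 h. MTT (0.5 mg/mL) was added for 4 h at 37 °C, formazan dissolved in DMSO and absorbance read at 570 nm. IC50 is the 50% inhibitory concentration.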

[2] = system: DU-145; test: Antiproliferative activity against human DU-145 cells assessed as reduction in cell viability incubated for 48 hrs by MTT assay; assay type: functional, cell-based; conditions: DU-145, 48 h; outline: as §1
[3] = system: A549; test: Antiproliferative activity against human A549 cells assessed as reduction in cell viability incubated for 48 hrs by MTT assay; assay type: functional, cell-based; conditions: A549, 48 h; outline: as §1
[4] = system: HEK293; test: Cytotoxicity against human HEK293 cells assessed as reduction in cell viability incubated for 48 hrs by MTT assay; assay type: cell-based; conditions: HEK293, 48 h; outline: as §1
[5] = system: A549; test: Cell cycle arrest in human A549 cells assessed as accumulation of cells at G0/G1 phase at 2.8 uM measured after 48 hrs by propidium iodide staining based FACS cytometry analysis (reference value: 73%); assay type: functional
[6] = system: A549; test: Induction of apoptosis in human A549 cells assessed as viable cells at 2.8 uM measured after 48 hrs by Annexin V-FITC/Propidium iodide staining based flowcytometry analysis (reference value: 83.1%); assay type: functional; conditions: read-out: Activity
[7] = system: A549; test: Induction of apoptosis in human A549 cells assessed as pre and post apoptotic cells at 2.8 uM measured after 48 hrs by Annexin V-FITC/Propidium iodide staining based flowcytometry analysis (reference value: 0.1%); assay type: functional
[8] = system: HEK293; test: Cell cycle arrest in human HEK293 cells assessed as accumulation of cells at G2/M phase at 2.8 uM measured after 48 hrs by propidium iodide staining based FACS cytometry analysis (reference value: 16.1%); conditions: hek293, 48 h
[9] = system: Calf thymus DNA; test: Binding affinity to calf thymus DNA assessed as decrease in negative peak intensity at compound:DNA concentration ratio of 1:1 to 1:2 by CD spectroscopy; conditions: Bos taurus
Outline: (§2)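 Circular dichroism of CT-DNA (10 × 10^-6 M) in 100 mM Tris-HCl pH 7.0 at 25 °C. Spectra taken from 220 to 320 nm at CT-DNA:compound molar ratios of 1:0, 1:1 and 1:2. Each spectrum is the average of three scans.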

[10] = system: HEK293; test: Cell cycle arrest in human HEK293 cells assessed as accumulation of cells at S phase at 2.8 uM measured after 48 hrs by propidium iodide staining based FACS cytometry analysis (reference value: 18.8%); conditions: hek293, 48 h
[11] = species: Sus scrofa; test: Inhibition of pig brain tubulin polymerization at 8 uM incubated for 1 hr by fluorescence based analysis relative to control; assay type: tissue-based
Outline: (§3)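 Cell-free fluorescence kit assay with porcine brain tubulin (2 mg/mL) in 80 mM PIPES pH 6.9, 2.0 mM MgCl2, 0.5 mM EGTA, 1.0 mM GTP and glycerol. Compound tested at 0.5, 1, 2, 4 and 8 μM, with a DMSO vehicle and a 3 μM podophyllotoxin reference. Polymerization followed at excitation 360/emission 440 nm for 1 h at 37 °C. Inhibition taken relative to vehicle; IC50 is the concentration giving 50% inhibition of assembly.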

[12] = species: Sus scrofa; test: Inhibition of pig brain tubulin polymerization at 0.5 uM incubated for 1 hr by fluorescence based analysis relative to control; assay type: tissue-based; outline: as §3
[13] = system: Calf thymus DNA; test: Binding affinity to calf thymus DNA assessed as hypochromicity at 10 uM measured every 5 mins by fluorescence titration analysis; conditions: Bos taurus
Outline: (§4)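 Fluorescence titration at 25 °C in a 1 cm quartz cuvette. Compound held at 10 μM while CT-DNA was added about 0.5 μM per step. Excitation 250 nm, emission scanned 300–500 nm with the peak followed at 360 nm. Each spectrum is the average of three scans. Cuvettes washed with water and about 0.1 N nitric acid between runs.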

[14] = system: Calf thymus DNA; test: Binding affinity to calf thymus DNA assessed as absorption peak between 310 and 312 nm at 10 uM measured every 5 mins by UV-Vis spectroscopic analysis; conditions: Bos taurus
Outline: (§5)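 UV–Vis titration at 25 °C in a 1 cm quartz cuvette. Compound at about 10 μM (1 mM stock in 1:1 DMSO:water). CT-DNA (1 mM stock in 100 mM Tris-HCl pH 7.0) added about 0.5 μM at a time until the band was unchanged over five successive additions. Spectra recorded from 200 to 400 nm.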

[15] = Selectivity index, ratio of IC50 for human HEK293 cells to IC50 for human DU-145 cells assessed as reduction in cell viability measured after 48 hrs by MTT assay
[16] = Selectivity index, ratio of IC50 for human HEK293 cells to IC50 for human PC-3 cells assessed as reduction in cell viability measured after 48 hrs by MTT assay; assay type: toxicity; conditions: HEK293 cells versus PC-3 cells, read-out: Ratio IC50
[17] = system: Calf thymus DNA; test: Binding affinity to calf thymus DNA measured every 5 mins by UV-Vis spectroscopic analysis; parameters: species or system Bos taurus; outline: as §5
[18] = system: HEK293; test: Cell cycle arrest in human HEK293 cells assessed as accumulation of cells at sub-G1 phase at 2.8 uM measured after 48 hrs by propidium iodide staining based FACS cytometry analysis (reference value: 1%); conditions: hek293, 48 h
[19] = system: Calf thymus DNA; test: Binding affinity to calf thymus DNA assessed as decrease in positive peak intensity at compound:DNA concentration ratio of 1:1 to 1:2 by CD spectroscopy; conditions: Bos taurus; outline: as §2
[20] = system: Calf thymus DNA; test: Binding affinity to calf thymus DNA assessed as hyperchromicity at 10 uM measured every 5 mins by UV-Vis spectroscopic analysis; conditions: Bos taurus; outline: as §5
[21] = system: A549; test: Cell cycle arrest in human A549 cells assessed as accumulation of cells at G2/M phase at 2.8 uM measured after 48 hrs by propidium iodide staining based FACS cytometry analysis (reference value: 10.1%); assay type: functional
[22] = system: HEK293; test: Induction of apoptosis in human HEK293 cells assessed as pre and post apoptotic cells at 2.8 uM measured after 48 hrs by Annexin V-FITC/Propidium iodide staining based flowcytometry analysis (reference value: 0.2%); assay type: cell-based; conditions: hek293, 48 h
[23] = system: Calf thymus DNA; test: Binding affinity to calf thymus DNA assessed as emission spectra at 360 nm at 10 uM measured every 5 mins by fluorescence titration analysis; conditions: Bos taurus; outline: as §4
[24] = system: HEK293; test: Cell cycle arrest in human HEK293 cells assessed as accumulation of cells at G0/G1 phase at 2.8 uM measured after 48 hrs by propidium iodide staining based FACS cytometry analysis (reference value: 64.1%); conditions: hek293, 48 h
[25] = system: A549; test: Cell cycle arrest in human A549 cells assessed as accumulation of cells at S phase at 2.8 uM measured after 48 hrs by propidium iodide staining based FACS cytometry analysis (reference value: 12.7%); assay type: functional
[26] = species: Sus scrofa; test: Inhibition of pig brain tubulin polymerization at 1 uM incubated for 1 hr by fluorescence based analysis relative to control; assay type: tissue-based; outline: as §3
[27] = system: A549; test: Cell cycle arrest in human A549 cells assessed as accumulation of cells at subG1 phase at 2.8 uM measured after 48 hrs by propidium iodide staining based FACS cytometry analysis (reference value: 4.2%); assay type: functional
[28] = species: Sus scrofa; test: Inhibition of pig brain tubulin polymerization at 2 uM incubated for 1 hr by fluorescence based analysis relative to control; assay type: tissue-based; outline: as §3
[29] = species: Sus scrofa; test: (§6) Inhibition of pig brain tubulin polymerization incubated for 1 hr by fluorescence based analysis; assay type: tissue-based; outline: as §3
[30] = as §6; assay type: tissue-based, Sus scrofa; outline: as §3
[31] = Induction of apoptosis in human HEK293 cells assessed as viable cells at 2.8 uM measured after 48 hrs by Annexin V-FITC/Propidium iodide staining based flowcytometry analysis (reference value: 80.2%); assay type: cell-based; conditions: read-out: Activity
[32] = Selectivity index, ratio of IC50 for human HEK293 cells to IC50 for human A549 cells assessed as reduction in cell viability measured after 48 hrs by MTT assay; assay type: toxicity; conditions: HEK293 cells versus A549 cells, read-out: Ratio IC50
[33] = species: Sus scrofa; test: Inhibition of pig brain tubulin polymerization at 4 uM incubated for 1 hr by fluorescence based analysis relative to control; assay type: tissue-based; outline: as §3
[34] = system: Calf thymus DNA; test: Binding affinity to calf thymus DNA assessed as increase in viscosity at 15 uM by Ostwald viscometric analysis; conditions: Bos taurus
Outline: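 Ostwald viscometer in a 25 °C water bath. CT-DNA (150 μM, in 100 mM Tris-HCl pH 7.0) was measured alone, then after mixing with compound at 15 μM. EtBr and Hoechst 33342 complexes with CT-DNA served as controls.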

[35] = biological target: Tubulin (Homo sapiens) (UniProt P68371+Q9H4B7+P0DPH7+P68366+Q13509+Q71U36+P04350+Q3ZCM7+P07437+P68363+Q9BQE3+Q6PEY2+Q13885+Q9BVA1+Q9BUF5); test: Inhibition of tubulin polymerization in human A549 cells assessed as disruption of microtubule network at IC50 measured after 48 hrs by confocal microscopic analysis; assay type: cell-based

SMILES: Cc1cccn2cc(-c3nnc(-c4ccccc4I)o3)nc12
- IC50 [1]: 33.5 µM
- IC50 [2]: 31.5 µM
- IC50 [3]: 33.4 µM

SMILES: COc1cc(-c2nnc(-c3cn4cccc(C)c4n3)o2)cc(OC)c1OC
- IC50 [1]: 10.9 µM
- IC50 [2]: 11.2 µM
- IC50 [3]: 9.9 µM

SMILES: Cc1cc(Br)c2nc(-c3nnc(-c4ccc(Br)cc4)o3)cn2c1
- IC50 [1]: 24.5 µM
- IC50 [2]: 22.3 µM
- IC50 [3]: 23.4 µM

SMILES: Cc1cc(Br)c2nc(-c3nnc(-c4ccccc4)o3)cn2c1
- IC50 [1]: 17.8 µM
- IC50 [2]: 18.9 µM
- IC50 [3]: 14.5 µM

SMILES: COc1cc(-c2nnc(-c3cn4ccccc4n3)o2)cc(OC)c1OC
- IC50 [4]: 89 µM
- Activity [5]: 74.5%
- viability at 2.8 µM [6]: 4.3%
- Activity [7]: 86.5%
- Activity [8]: 15.7%
- Activity [9]: Active
- Activity [10]: 18.8%
- inhibition [11]: 81.2%
- IC50 [1]: 3.5 µM
- inhibition [12]: 4.6%
- Activity [13]: Active
- Activity [14]: Active
- Ratio IC50 [15]: 19.7
- selectivity ratio at 48 h [16]: 25.4
- Kd [17]: 0.042 µM
- Activity [18]: 2.1%
- Activity [19]: Active
- Activity [20]: Active
- Activity [21]: 17.1%
- Activity [22]: 74.5%
- Activity [23]: Active
- Activity [24]: 63.2%
- Activity [25]: 6.9%
- inhibition [26]: 11.5%
- Activity [27]: 1.3%
- inhibition [28]: 21.7%
- inhibition [29]: Dose-Dependent Effect
- IC50 [30]: 3.45 µM
- viability at 48 h, 2.8 µM [31]: 18.5%
- selectivity ratio at 48 h [32]: 29
- IC50 [2]: 4.5 µM
- IC50 [3]: 2.8 µM
- inhibition [33]: 60.1%
- Activity [34]: Active
- inhibition [35]: Active

SMILES: COc1ccc(-c2nnc(-c3cn4cccc(C)c4n3)o2)cc1OC
- IC50 [1]: 11.5 µM
- IC50 [2]: 11.8 µM
- IC50 [3]: 10.9 µM

SMILES: COc1cc([C@@H]2c3cc4c(cc3[C@H](O)[C@H]3COC(=O)[C@H]23)OCO4)cc(OC)c1OC [PODOFILOX]
- IC50 [1]: 0.06 µM
- IC50 [2]: 0.06 µM

SMILES: Cc1cc(Br)c2nc(-c3nnc(-c4ccc(N(C)C)cc4)o3)cn2c1
- IC50 [1]: 11.2 µM
- IC50 [2]: 12.8 µM
- IC50 [3]: 10.8 µM

Results, then the compound that gave them:

- IC50 [1]: 33.7 µM
- IC50 [2]: 32.8 µM
- IC50 [3]: 32.4 µM
SMILES: Clc1ccc(-c2nnc(-c3cn4ccccc4n3)o2)cc1

- IC50 [1]: 22.2 µM
- IC50 [2]: 23.4 µM
- IC50 [3]: 23.4 µM
SMILES: c1ccc(-c2nnc(-c3cn4ccccc4n3)o2)cc1

- IC50 [1]: 22.8 µM
- IC50 [2]: 21.8 µM
- IC50 [3]: 23.4 µM
SMILES: Cc1cccn2cc(-c3nnc(-c4ccccc4)o3)nc12

- IC50 [1]: 11.6 µM
- IC50 [2]: 10.8 µM
- IC50 [3]: 12.3 µM
SMILES: Cc1cccn2cc(-c3nnc(-c4ccc(N(C)C)cc4)o3)nc12

- IC50 [1]: 42 µM
- IC50 [2]: 46 µM
- IC50 [3]: 43.5 µM
SMILES: Cc1cc(Br)c2nc(-c3nnc(-c4ccc(Cl)cc4)o3)cn2c1

- IC50 [1]: 13.4 µM
- IC50 [2]: 12.9 µM
- IC50 [3]: 11.9 µM
SMILES: COc1ccc(-c2nnc(-c3cn4ccccc4n3)o2)cc1

- IC50 [1]: > 50 µM
- IC50 [2]: > 50 µM
- IC50 [3]: > 50 µM
SMILES: Brc1ccc(-c2nnc(-c3cn4ccccc4n3)o2)cc1

- IC50 [1]: 11.8 µM
- IC50 [2]: 10.8 µM
- IC50 [3]: 12.8 µM
SMILES: COc1ccc(-c2nnc(-c3cn4cccc(C)c4n3)o2)cc1

- IC50 [1]: 37.8 µM
- IC50 [2]: 38.9 µM
- IC50 [3]: 34.7 µM
SMILES: Cc1cccn2cc(-c3nnc(-c4ccc(Br)cc4)o3)nc12
